In publication PMC3234294 (Analytical chemistry, 2011):
Each block holds one substance with its values, some of them ahead of it.

Key:
[1] = QCM binding of antibodies to MUA sensor surface; settings: 1 μl of 1 μg/μl MAb spiked into 1 ml PBS
How it was run: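 Au QCM electrodes, bare or modified by overnight SAM formation at 4 °C (MUA or peptide monolayers), rinsed with water and placed in 1 ml PBS. Therapeutic monoclonal antibodies (1 μg/μl stock) were spiked sequentially, 1 μl each, into the cuvette. Frequency change was recorded against time with a network/impedance analyzer.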

[2] = QCM binding of antibodies to bare Au sensor surface; settings: 1 μl of 1 μg/μl MAb spiked into 1 ml PBS
[3] = test system: Herceptin; test: CH-19 piezoimmunosensor analytical performance for Herceptin detection; design: species or system humanized
[4] = CV of CH-19 modified Au electrode before and after Herceptin; type: physicochemical; settings: upon surface deposition of CH-19 and Herceptin; 0.1 M NaClO4, 50 mV/s
[5] = EIS of CH-19 modified Au electrode before and after Herceptin; type: physicochemical; settings: bare Au to CH-19 to binding with Herceptin; 0.01 Hz-100 kHz, 5 mV
[6] = test system: Herceptin; test: QCM binding of immobilized HER2 mimotope-derived peptides to Herceptin; design: species or system humanized
[7] = test system: Cetuximab; test: QCM nonspecific binding of immobilized CH-19 to Cetuximab; settings: CH-19 modified Au QCM electrode, PBS, final 1 μg/ml
How it was run: (§1)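 A CH-19 peptide monolayer was self-assembled on an Au QCM electrode overnight at 4 °C, rinsed, and held in PBS. The non-target therapeutic antibodies were spiked in sequentially into the same cuvette, each as 1 μl into 999 μl PBS (final 1 μg/ml). Label-free frequency shift (ΔF) was followed in real time with a network/impedance analyzer.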

[8] = test system: Rituxan; test: QCM nonspecific binding of immobilized peptides to Rituxan
How it was run: as §1

[9] = test system: Avastin; test: QCM nonspecific binding of immobilized peptides to Avastin
How it was run: as §1

[10] = test system: Herceptin; settings: previously reported; ref 16 (Jiang et al.); cited from earlier work
[11] = QCM, CV and EIS summarized, all four peptide designs
[12] = CH-19 modified Au QCM electrode, PBS, final 1 μg/ml

- Binding to MUA sensor surface, in words [1]: appreciable
- Binding to bare Au sensor surface, in words [2]: negligible
Substance: Avastin: therapeutic MAb, control drug

- redox peaks of Fe(CN)6 probe [4]: gradually disappeared
- Nyquist plots (electron transfer resistance) [5]: enlarged step-by-step
- Ka (affinity for Herceptin) ([6]; CH-19 modified gold QCM electrode (Figure S3)): 7.96e+08 M⁻¹
- Buffering effects on Herceptin/CH-19 interaction ([6]; Herceptin lowered 10 fold to 0.1 μg/ml, H2O, PBS or HBS-EP): similar
- Overall binding capacity with Herceptin among peptide designs [6, 11]: highest binding capacity with Herceptin
- Herceptin bound to the CH-19 modified gold QCM electrode (mass) ([6]; estimated by Sauerbrey's equation, ΔF of 1 Hz about 1 ng, PBS, 1 μg/ml Herceptin): ~ 225 ng
- frequency change (ΔF) with free Herceptin ([6]; simple buffer (1 ml HBS-EP), 1 μl Herceptin stock 1 μg/μl, no serum): ~ 275 Hz
- frequency shift (ΔF) with Cetuximab [7]: ~ 0 Hz
- frequency shift (ΔF) with Rituxan [8, 12]: ~ 0 Hz
- Nonspecific binding activity with Rituxan among peptide designs [8, 11]: lowest nonspecific binding activity
- frequency shift (ΔF) with Avastin [9, 12]: ~ 0 Hz
- Nonspecific binding activity with Avastin among peptide designs [9, 11]: lowest nonspecific binding activity
Substance: CGSGSGSQLGPYELWELSH [CH-19]
- sensitivity ([3]; PBS buffer): 0.52 Hz · ml/ng
- time to detection of Herceptin, in words ([3]; PBS buffer, frequency change vs time): within minutes
- detection limit ([3]; PBS buffer, S/N = 3, N ~ 1.85 Hz): 10.70 ng/mL
- detection limit ([3]; in simple buffers and in human serum samples (Table S3)): 0.038 nM
- detection limit ([3]; piezoimmunosensor assay, standard curve in HBS-EP buffer): 0.038 nM

Substance: QLGPYELWELSH
- specific binding activities to Herceptin, in words [10]: exhibited specific binding activities to Herceptin

- Binding to MUA sensor surface, in words [1]: appreciable
- Binding to bare Au sensor surface, in words [2]: negligible
Substance: Rituxan: therapeutic MAb, control drug

Substance: GPYELWELSH
- specific binding activities to Herceptin, in words [10]: exhibited specific binding activities to Herceptin
